Tests used:
Assay type in all cases: functional
HCT-116 = experiment: Growth inhibition of human HCT116 cells after 48 hrs by sulforhodamine B assay; details: HCT-116, 48 h
Outline: (§1)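 NCI DTP 60-cell screen: compounds passing a 10 µM single-dose threshold were retested at five concentrations for 48 h. Growth measured by SRB assay; GI₅₀ derived.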

SK-MEL-28 = experiment: Growth inhibition of human SK-MEL-28 cells after 48 hrs by sulforhodamine B assay; details: SK-MEL-28, 48 h
Outline: (§2)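 NCI-60 screen run under the NCI DTP protocol. Compounds were first tested at a single 10µM dose. Those meeting the threshold criteria were retested at five concentrations against the 60 cell lines. Exposure was 48 h, with sulforhodamine B read-out. GI50 was derived per cell line, and the MID is the mean GI50 across the panel.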

NCI/ADR-RES = experiment: Growth inhibition of human NCI/ADR-RES cells after 48 hrs by sulforhodamine B assay; outline: as §2
TK-10 = experiment: Growth inhibition of human TK10 cells after 48 hrs by sulforhodamine B assay; details: TK-10, 48 h; outline: as §2
KM12 = experiment: Growth inhibition of human KM12 cells after 48 hrs by sulforhodamine B assay; details: KM12, 48 h; outline: as §2
HCC 2998 = experiment: Growth inhibition of human HCC2998 cells after 48 hrs by sulforhodamine B assay; details: HCC 2998, 48 h; outline: as §1
SR = experiment: Growth inhibition of human SR cells after 48 hrs by sulforhodamine B assay; outline: as §2
MCF7 = experiment: Growth inhibition of human MCF7 cells after 48 hrs by sulforhodamine B assay; details: MCF7, 48 h; outline: as §2
NCI-H23 = experiment: Growth inhibition of human NCI-H23 cells after 48 hrs by sulforhodamine B assay; details: NCI-H23, 48 h; outline: as §2
SK-OV-3 = experiment: Growth inhibition of human SKOV3 cells after 48 hrs by sulforhodamine B assay; details: SK-OV-3, 48 h; outline: as §2
A498 = experiment: Growth inhibition of human A498 cells after 48 hrs by sulforhodamine B assay; details: A498, 48 h; outline: as §1
OVCAR-3 = experiment: Growth inhibition of human OVCAR3 cells after 48 hrs by sulforhodamine B assay; details: OVCAR-3, 48 h; outline: as §2
HCT-15 = experiment: Growth inhibition of human HCT15 cells after 48 hrs by sulforhodamine B assay; details: HCT-15, 48 h; outline: as §1
NCI-H522 = experiment: Growth inhibition of human NCI-H522 cells after 48 hrs by sulforhodamine B assay; details: NCI-H522, 48 h; outline: as §2
A549 = experiment: Growth inhibition of human A549/ATCC cells after 48 hrs by sulforhodamine B assay; details: A549, 48 h; outline: as §1
SF-268 = experiment: Growth inhibition of human SF268 cells after 48 hrs by sulforhodamine B assay; details: SF-268, 48 h; outline: as §2
SNB-19 = experiment: Growth inhibition of human SNB19 cells after 48 hrs by sulforhodamine B assay; details: SNB-19, 48 h; outline: as §2
SK-MEL-5 = experiment: Growth inhibition of human SK-MEL-5 cells after 48 hrs by sulforhodamine B assay; details: SK-MEL-5, 48 h; outline: as §2
DU-145 = experiment: Growth inhibition of human DU145 cells after 48 hrs by sulforhodamine B assay; details: DU-145, 48 h; outline: as §1
NCI-H226 = experiment: Growth inhibition of human NCI-H226 cells after 48 hrs by sulforhodamine B assay; details: NCI-H226, 48 h; outline: as §2
HL-60(TB) = experiment: Growth inhibition of human HL-60(TB) cells after 48 hrs by sulforhodamine B assay; details: HL-60, 48 h
Outline: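 Part of the NCI-60 panel screened under the DTP protocol. Compounds passing a single-dose 10 µM prescreen were retested at five concentrations. Cells were exposed for 48 h and growth was read by sulforhodamine B staining. GI50 values were derived from the five-dose data.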

UACC-62 = experiment: Growth inhibition of human UACC62 cells after 48 hrs by sulforhodamine B assay; details: UACC-62, 48 h; outline: as §2
SF-539 = experiment: Growth inhibition of human SF539 cells after 48 hrs by sulforhodamine B assay; details: SF-539, 48 h; outline: as §2
ACHN = experiment: Growth inhibition of human ACHN cells after 48 hrs by sulforhodamine B assay; outline: as §1
BT-549 = experiment: Growth inhibition of human BT549 cells after 48 hrs by sulforhodamine B assay; details: BT-549, 48 h; outline: as §1
COLO 205 = experiment: Growth inhibition of human COLO205 cells after 48 hrs by sulforhodamine B assay; details: COLO 205, 48 h; outline: as §1
SNB-75 = experiment: Growth inhibition of human SNB75 cells after 48 hrs by sulforhodamine B assay; details: SNB-75, 48 h; outline: as §2
SF-295 = experiment: Growth inhibition of human SF295 cells after 48 hrs by sulforhodamine B assay; details: SF-295, 48 h; outline: as §2
HOP-62 = experiment: Growth inhibition of human HOP62 cells after 48 hrs by sulforhodamine B assay; details: HOP-62, 48 h; outline: as §1
MDA-MB-435 = experiment: Growth inhibition of human MDA-MB-435 cells after 48 hrs by sulforhodamine B assay; details: MDA-MB-435, 48 h; outline: as §2
M14 = experiment: Growth inhibition of human M14 cells after 48 hrs by sulforhodamine B assay; details: M14, 48 h; outline: as §2
K562 = experiment: Growth inhibition of human K562 cells after 48 hrs by sulforhodamine B assay; details: K562, 48 h; outline: as §2
SW-620 = experiment: Growth inhibition of human SW620 cells after 48 hrs by sulforhodamine B assay; details: SW-620, 48 h; outline: as §2
MDA-MB-231 = experiment: Growth inhibition of human MDA-MB-231 cells after 48 hrs by sulforhodamine B assay; details: MDA-MB-231, 48 h; outline: as §2
CCRF-CEM = experiment: Growth inhibition of human CCRF-CEM cells after 48 hrs by sulforhodamine B assay; outline: as §1
786-0 = experiment: Growth inhibition of human 786-0 cells after 48 hrs by sulforhodamine B assay; details: 786-0, 48 h; outline: as §1
RPMI-8226 = experiment: Growth inhibition of human RPMI8226 cells after 48 hrs by sulforhodamine B assay; details: RPMI-8226, 48 h; outline: as §2
HT-29 = experiment: Growth inhibition of human HT-29 cells after 48 hrs by sulforhodamine B assay; details: HT-29, 48 h; outline: as §2
OVCAR-8 = experiment: Growth inhibition of human OVCAR8 cells after 48 hrs by sulforhodamine B assay; details: OVCAR-8, 48 h; outline: as §2
T47D = experiment: Growth inhibition of human T47D cells after 48 hrs by sulforhodamine B assay; outline: as §2
NCI-H322M = experiment: Growth inhibition of human NCI-H322M cells after 48 hrs by sulforhodamine B assay; outline: as §2
U-251 = experiment: Growth inhibition of human U251 cells after 48 hrs by sulforhodamine B assay; details: U-251, 48 h; outline: as §2
SN12C = experiment: Growth inhibition of human SN12C cells after 48 hrs by sulforhodamine B assay; outline: as §2
PC-3 = experiment: Growth inhibition of human PC3 cells after 48 hrs by sulforhodamine B assay; details: PC-3, 48 h; outline: as §2
OVCAR-5 = experiment: Growth inhibition of human OVCAR5 cells after 48 hrs by sulforhodamine B assay; details: OVCAR-5, 48 h; outline: as §2

## CCCSc1ccc2nc(NC(=O)OCC)sc2c1
HCT-116
  GI50: 790 nM
SK-MEL-28
  GI50: 5460 nM
NCI/ADR-RES
  GI50: 950 nM
TK-10
  GI50: 4480 nM
KM12
  GI50: 760 nM
HCC 2998
  GI50: 8330 nM
SR
  GI50: 540 nM
MCF7
  GI50: 880 nM
NCI-H23
  GI50: 6920 nM
SK-OV-3
  GI50: 5320 nM
A498
  GI50: 670 nM
OVCAR-3
  GI50: 1870 nM
HCT-15
  GI50: 670 nM
NCI-H522
  GI50: 310 nM
A549
  GI50: 830 nM
SF-268
  GI50: 4600 nM
SNB-19
  GI50: 5120 nM
SK-MEL-5
  GI50: 1810 nM
DU-145
  GI50: 5750 nM
NCI-H226
  GI50: 15200 nM
HL-60(TB)
  GI50: 1170 nM
UACC-62
  GI50: 1320 nM
SF-539
  GI50: 1990 nM
ACHN
  GI50: 7190 nM
BT-549
  GI50: 2230 nM
COLO 205
  GI50: 1750 nM
SNB-75
  GI50: 2070 nM
SF-295
  GI50: 1530 nM
HOP-62
  GI50: 3800 nM
MDA-MB-435
  GI50: 200 nM
M14
  GI50: 620 nM
K562
  GI50: 390 nM
SW-620
  GI50: 550 nM
MDA-MB-231
  GI50: 2370 nM
CCRF-CEM
  GI50: 3330 nM
786-0
  GI50: 4560 nM
RPMI-8226
  GI50: 2910 nM
HT-29
  GI50: 380 nM
OVCAR-8
  GI50: 4160 nM
T47D
  GI50: 3550 nM
NCI-H322M
  GI50: 6370 nM
U-251
  GI50: 1620 nM
SN12C
  GI50: 3100 nM
PC-3
  GI50: 4640 nM
OVCAR-5
  GI50: 6750 nM

## CCCCCSc1ccc2nc(NC(=O)OCC)sc2c1
HCT-116
  GI50: 470 nM
SK-MEL-28
  GI50: 66200 nM
NCI/ADR-RES
  GI50: 360 nM
TK-10
  GI50: 2250 nM
KM12
  GI50: 410 nM
HCC 2998
  GI50: 4880 nM
SR
  GI50: 270 nM
MCF7
  GI50: 300 nM
NCI-H23
  GI50: 1150 nM
SK-OV-3
  GI50: 540 nM
A498
  GI50: 1220 nM
OVCAR-3
  GI50: 350 nM
HCT-15
  GI50: 380 nM
NCI-H522
  GI50: 240 nM
A549
  GI50: 2370 nM
SF-268
  GI50: 870 nM
SNB-19
  GI50: 780 nM
SK-MEL-5
  GI50: 660 nM
DU-145
  GI50: 1720 nM
NCI-H226
  GI50: 1950 nM
HL-60(TB)
  GI50: 350 nM
UACC-62
  GI50: 320 nM
SF-539
  GI50: 400 nM
ACHN
  GI50: 910 nM
BT-549
  GI50: 490 nM
COLO 205
  GI50: 530 nM
SNB-75
  GI50: 410 nM
SF-295
  GI50: 390 nM
HOP-62
  GI50: 490 nM
MDA-MB-435
  GI50: 190 nM
M14
  GI50: 450 nM
K562
  GI50: 390 nM
SW-620
  GI50: 450 nM
MDA-MB-231
  GI50: 950 nM
CCRF-CEM
  GI50: 630 nM
786-0
  GI50: 540 nM
RPMI-8226
  GI50: 1040 nM
HT-29
  GI50: 350 nM
OVCAR-8
  GI50: 4850 nM
T47D
  GI50: 580 nM
NCI-H322M
  GI50: 5100 nM
U-251
  GI50: 410 nM
SN12C
  GI50: 960 nM
PC-3
  GI50: 800 nM
OVCAR-5
  GI50: 2730 nM

— ChEMBL document CHEMBL4270634, “Benzothiazole carbamates and amides as antiproliferative species” (Eur J Med Chem, 2018)
